Assay outcomes deposited in PubChem BioAssay by several laboratories.
Shown are actives, neighbours in structure and some others; about 1% of the full set was active somewhere.
FXIIa inh: inhibitors of human coagulation factor XIIa. P00748. purified FXIIa, Boc-QGR-AMC fluorogenic substrate, 2 h. inhibition, % at 5 µM. 220,000 compounds, 0.3% hits. AID 800; in the data active means inhibition above about 40%;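 further: 0% = enzyme with no compound and 100% = blank without enzyme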
Target sequence (P00748 20-372 limits assumed): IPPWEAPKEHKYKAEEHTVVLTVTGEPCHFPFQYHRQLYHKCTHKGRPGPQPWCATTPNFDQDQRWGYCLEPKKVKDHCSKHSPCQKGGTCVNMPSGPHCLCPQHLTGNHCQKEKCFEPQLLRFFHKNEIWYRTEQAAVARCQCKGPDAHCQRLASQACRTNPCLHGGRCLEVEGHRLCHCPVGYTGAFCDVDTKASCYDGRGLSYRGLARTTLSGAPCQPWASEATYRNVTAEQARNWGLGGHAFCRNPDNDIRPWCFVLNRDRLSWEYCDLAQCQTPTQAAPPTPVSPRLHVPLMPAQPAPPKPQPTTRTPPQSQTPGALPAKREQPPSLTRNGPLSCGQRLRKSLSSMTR
Target sequence (P00748 373-615 limits assumed): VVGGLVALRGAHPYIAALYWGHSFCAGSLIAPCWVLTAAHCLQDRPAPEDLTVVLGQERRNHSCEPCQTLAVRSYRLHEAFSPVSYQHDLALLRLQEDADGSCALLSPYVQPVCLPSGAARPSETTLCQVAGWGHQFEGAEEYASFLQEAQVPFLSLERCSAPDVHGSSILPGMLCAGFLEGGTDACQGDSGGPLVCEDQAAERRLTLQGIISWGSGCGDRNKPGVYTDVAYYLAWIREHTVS
HSV replic up: increases HSV replication in cells | HSV replication augmentation in cells, fold increase | maximum fold increase | 220,000 compounds, 0.005% hits | AID 1956; in the data active means maximum fold increase above about 1.5; inconclusive means no clear call, values can overlap the other calls; tested in PC3 cells
Thrombin inh: blocks human thrombin protease activity. P00734. 220,000 compounds, 0.26% hits. AID 1046. alpha-thrombin, Boc-VPR-AMC fluorogenic substrate cleavage. inhibition, % at 5 µM;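 active means inhibition at or above 40%; inactive means inhibition below 40%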;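 further: 0% = enzyme with no compound and 100% = wells without enzyme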
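Material: human alpha-thrombin protein. Incubation: reaction at ambient temperature. Technique: fluorescence of released AMC, ex 355 nm, em 460 nm. Control set: no-compound enzyme wells and no-enzyme blanks. Also added: Boc-VPR-AMC substrate, 15 µM final. Buffer or medium: pH 7.5 Tris (50 mM) with NaCl 150 mM, Tween 20 0.05%.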
Furin inhibitor: human furin inhibition. AID 463115. purified furin, fluorogenic substrate cleavage. inhibition, % at 20 µM or 30 µM. 220,000 compounds, 0.061% hits. P09958; in the data active means inhibition above about 25%
hK5 inh: inhibitors of human kallikrein 5; recombinant hK5, fluorogenic AMC substrate cleavage; 210,000 compounds, 0.59% hits; AID 873; Q9Y337; inhibition, % at 5 µM;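 active means inhibition of 40% or more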;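 further: 0% = enzyme controls without compound and 100% = no-enzyme blanks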
FXIa inh 1536: inhibitors of human coagulation factor XIa | 220,000 compounds, 0.14% hits | purified FXIa, Boc-Glu-Ala-Arg-AMC fluorogenic substrate | P03951 | inhibition, % at 5 µM;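 active means inhibition of at least 40%; inactive means inhibition below 40%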;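 further: fluorescence of freed AMC excited at 355 nm; 0% = enzyme without compound and 100% = no enzyme blank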
* = called active by the depositor; i = inactive; ? = inconclusive; . = no result shown.

SMILES	FXIIa inh	HSV replic up	Thrombin inh	Furin inhibitor	hK5 inh	FXIa inh 1536
CCN1CCN(CCNC(=O)c2cn(Cc3ccccc3F)nn2)CC1	1.6	i	-1.3	-6.3	-8.9	6.4
COc1ccc(-c2cnnc(N/N=C/c3ccc(O)c(OC)c3)n2)cc1	11.4	i	-0.4	-7.7	1.7	10.6
O=C(COC(=O)COc1ccccc1Cl)Nc1ccccc1OC(F)F	99.9*	i	22.2	-5.5	26.1	-4.3
N/C(=N\c1nc(CSc2ccccn2)cc(=O)[nH]1)Nc1ccc(Cl)cc1Cl	8.4	i	-2.1	-32.4	-1.7	-0.1
COC(=O)Cc1ccc(NC(=S)NN2CCOCC2)cc1	7.8	i	-1.8	-26.1	-3.4	4.3
CC(C)NC(=S)N/N=C/c1ccc2c(c1)OCCO2	8.2	i	-13.9	-7.3	-8.0	8.9
CCn1cc(C(=O)NCc2ccco2)c(=O)c2cc(S(=O)(=O)N3CCC(C)CC3)ccc21	22.6	i	8.4	-14.6	-3.1	2.5
Cc1ccc(NC(=O)Cn2nc(C)c(S(=O)(=O)N(C)C)c2C)cc1	4.9	i	-3.5	-23.7	2.9	-1.1
CC(=O)NC1CSCC1OC(C)=O (centres undefined)	23.1	i	32.4	-16.5	67.1*	10.1
COc1ccccc1-c1cc(C(=O)NCc2ccco2)no1	24.0	i	5.3	-20.0	48.3*	10.6
O=C(Cc1ccccc1)NNC(=O)c1cccs1	10.6	i	-6.5	-5.7	-13.6	0.2
O=C(NCCNC(=O)c1cc(OCC(F)(F)F)ccc1OCC(F)(F)F)Nc1ccc(Cl)cc1	19.4	i	5.7	-2.0	-11.0	1.9
Cc1ccc(-n2c(SCC(=O)N3Cc4ccccc4CC3C(=O)O)nnc2-c2cccnc2)c(C)c1 (centres undefined)	14.6	i	-6.4	-17.5	12.9	4.5
COc1ccccc1-c1cc(C(=O)NCc2cccs2)no1	11.4	i	-0.5	-28.0	-5.2	-0.7
CCOC(=O)CCCNC(=O)CCNC(=O)c1ccc(OCC(C)C)cc1	6.7	i	-0.2	-29.0	1.5	1.2
CC(C)CN(CCCNC(=O)CC1Oc2ccccc2NC1=O)CC(C)C (centres undefined)	-1.5	i	0.8	-6.5	3.3	1.1
O=C1c2ccccc2CN1CCSC(=S)N1CCOCC1	15.4	i	4.0	-36.9	-3.4	4.9
CCN(CC)CCCNC(=O)Cn1cnc2ccc(S(=O)(=O)N3CCC(C)CC3)cc2c1=O	31.9	i	16.6	1.0	44.7*	33.6
CCOC(=O)CSc1nnc(-c2cccnc2)o1	10.3	i	3.3	-17.8	-7.0	7.5
Cn1c(=O)cc(OCCCC(=O)NC2CCCC2)c2ccccc21	22.5	i	16.8	-8.5	70.0*	17.0
Cc1c(Cl)cnc(NC(=O)COC(=O)c2ccc3c(c2)OCO3)c1Cl	13.0	i	27.4	-7.5	40.6*	10.4
Cc1ccccc1-n1c(SCc2c(C)noc2C)nnc1-c1cccnc1	14.9	i	33.2	-9.9	51.6*	6.1
CCOC(=O)CCCNC(=O)CCNC(=O)c1ccc(OC(C)C)cc1	15.8	i	22.1	-9.3	40.2*	12.9
O=C(CCS(=O)(=O)c1cccc2nsnc12)NC1CCCCCC1	8.1	i	14.1	-23.9	40.9*	10.7
COC(=O)c1ccc(NC2(C#N)C(=O)Nc3ccccc32)cc1 (centres undefined)	8.6	i	-3.8	31.4*	-21.4	4.0
SMILES	FXIIa inh	HSV replic up	Thrombin inh	Furin inhibitor	hK5 inh	FXIa inh 1536
Cc1cccc(Nc2cc(=O)[nH]c(=O)[nH]2)c1C	45.5*	i	1.3	0.9	-5.8	31.5
CCOC(=O)CSc1nnc(-c2ccccc2)o1	30.1	i	0.1	-20.9	-5.8	43.6*
Cc1ccc(NC(=O)c2ccccn2)c(Br)c1	3.6	i	-4.2	-14.1	.	1.8
Cc1ccsc1/C=N/NC(=O)c1ccc2c(c1)OCCO2	46.0*	i	30.3	11.2	18.2	39.0
C[N+](C)(C)C(Cc1ccccc1)C(=O)[O-] (centres undefined)	7.7	i	2.4	-2.4	1.2	4.8
CCN(CC)S(=O)(=O)c1ccc(O)c(C(=O)OCC(=O)N2c3ccccc3CC2C)c1 (centres undefined)	3.7	i	-1.6	-5.1	1.9	-1.0
